What is called IC50 is the concentration that inhibits the measured activity by half. A low value points to higher potency.

Several values for one entry are separate records, joined by “and”; a condition that tells them apart may be missing. Equal entries are not always repeated.

The subject of one assay is 833K. The assay can be described thus: Inhibition of cell growth was studied in human teratocarcinoma (833K). It is filed as functional, cell-based. Summed up: (§1)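 Monolayer solid-tumor cells were assayed by SRB protein staining using six to seven concentrations. IC50 is the concentration reducing cell density to 50% of control, derived by median-effect plot.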
In the next assay the test system is DC3F. Put plainly: Inhibition of cell growth was studied in chinese hamster lung cells (DC-3F). It is filed as functional, cell-based. The following applies: Cricetulus griseus. Summed up:
as §1

The next assay concerns DC3F/AD-II. Put plainly: Inhibition of cell growth was studied in chinese hamster lung cells resistant to actinomycin D (DC-3F/AD-II). It is filed as functional, cell-based. The note with it: Cricetulus griseus. The gist of the method: as §1
In a further assay the test system is HL-60. Put plainly: Inhibition of cell growth was studied in human promyelocytic leukemic (HL-60) cells. Type of assay: functional, cell-based. Summed up:
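HL-60 cells were exposed for 72 h and read by XTT-tetrazolium microculture assay: PMS-XTT incubation for 6 h at 37 °C, absorbance at 450 and 630 nm. Six to seven concentrations were tested. IC50 was derived by median-effect plot.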

Assay [1] concerns Mus musculus. The assay can be described thus: Anti cancer activity was tested on day 14, in mice bearing Lewis lung adenocarcinoma by injecting 0.8 mg/kg dose of compound intraperitoneally and average tumor volume was calculated. Type of assay: functional. The note with it: route intraperitoneal. Summed up:
(§2)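 BDF1 mice given Lewis lung carcinoma subcutaneously (footnote: 4 × 10⁶ cells; methods: 0.2 mL brei). Dosing was ip once daily for 5 days, starting day 3 after inoculation, with drug in DMSO. Controls received DMSO alone: four control mice and three mice per dose. Body weight change, mortality and tumor volume were recorded on days 7, 10 and 14. Tumor volume is given as T/C.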

Assay [2] deals with Mus musculus. Put plainly: Anti cancer activity was tested on day 7, in mice bearing Lewis lung adenocarcinoma by injecting 0.4 mg/kg dose of compound intraperitoneally and average tumor volume was calculated. Type of assay: functional. The following applies: route intraperitoneal. Summed up: as §2
The test system of assay [3] is Mus musculus. The assay can be described thus: Anti cancer activity was tested on day 7, in mice bearing Lewis lung adenocarcinoma by injecting 2.0 mg/kg dose of compound intraperitoneally and average tumor volume was calculated. Type of assay: functional. The following applies: route intraperitoneal. The gist of the method:
(§3)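 Lewis lung carcinoma was implanted subcutaneously in BDF₁ mice at 4 × 10⁶ cells. Starting day 3, drug in DMSO was given ip once daily for 5 days; untreated controls received DMSO alone. Groups were four control mice and three mice per dose. Body weight change and average tumor volume (T/C) were recorded on days 7, 10 and 14 after treatment began.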

Assay [4] relates to Mus musculus. Put plainly: Anti cancer activity was tested on day10, in mice bearing Lewis lung adenocarcinoma by injecting 0.4 mg/kg dose of compound intraperitoneally and average tumor volume was calculated. It is filed as functional. The note with it: route intraperitoneal. The gist of the method: as §2
Assay [5] has as its system Mus musculus. The assay can be described thus: Anti cancer activity was tested on day10, in mice bearing Lewis lung adenocarcinoma by injecting 0.8 mg/kg dose of compound intraperitoneally and average tumor volume was calculated. It is filed as functional. The note with it: route intraperitoneal. Summed up: as §2
The test system of assay [6] is Mus musculus. The assay can be described thus: Anti cancer activity was tested on day 14, in mice bearing Lewis lung adenocarcinoma by injecting 0.4 mg/kg dose of compound intraperitoneally and average […] was reported. It is filed as functional. The note with it: route intraperitoneal. Summed up: as §3
In assay [7] the test system is Mus musculus. Put plainly: (§4) Anti cancer activity was tested on day10, in mice bearing Lewis lung adenocarcinoma by injecting 0.4 mg/kg dose of compound intraperitoneally and average weight change was reported. Type of assay: functional. The following applies: route intraperitoneal. Summed up: as §3
Assay [8] deals with Mus musculus. The assay can be described thus: Anti cancer activity was tested on day10, in mice bearing Lewis lung adenocarcinoma by injecting 0.8 mg/kg dose of compound intraperitoneally and average weight change was reported. Type of assay: functional. The note with it: route intraperitoneal. Summed up: as §2
In assay [9] the test system is Mus musculus. Put plainly: Anti cancer activity was tested on day 14, in mice bearing Lewis lung adenocarcinoma by injecting 0.8 mg/kg dose of compound intraperitoneally and average weight change was reported. It is filed as functional. The note with it: route intraperitoneal. The gist of the method: as §2
Assay [10] relates to Mus musculus. Put plainly: Anti cancer activity was tested on day 7, in mice bearing Lewis lung adenocarcinoma by injecting 2.0 mg/kg dose of compound intraperitoneally and average weight change was reported. Type of assay: functional. The note with it: route intraperitoneal. The gist of the method: as §3
For another assay, the system named is SK-BR-3. Put plainly: Inhibition of cell growth was studied in human mammary adenocarcinoma (SKBR-3). Type of assay: functional, cell-based. Summed up: as §1
For assay [11], the system named is Mus musculus. The assay can be described thus: Anti cancer activity was tested on day 14, in mice bearing Lewis lung adenocarcinoma by injecting 0.4 mg/kg dose of compound intraperitoneally and a. average […] was reported. Type of assay: functional. The note with it: route intraperitoneal. Summed up: as §2
The subject of assay [12] is Mus musculus. The description is as §4. It is filed as functional. The following applies: route intraperitoneal. The gist of the method:
as §2
The source holds these as a separate data set.

For `CO[C@@]12[C@H](COC(N)=O)C3=C(C(=O)C(C)=C(N)C3=O)N1C[C@@H]1N[C@@H]12` [MITOMYCIN], the IC50 in the assay with 833K is 0.328 µM; in the assay with DC3F, 0.082 µM; in the assay on DC3F/AD-II it was 0.11 µM; in the assay on HL-60, 0.05 µM; with SK-BR-3 it was 0.993 µM. The Average tumor volume was 0.437 T/C in the assay with Mus musculus [1]; 0.169 T/C in the assay with Mus musculus [3]; 0.411 T/C in the assay with Mus musculus [4]; 0.363 T/C in the assay on Mus musculus [5]; 0.515 T/C with Mus musculus [6]. The “Tumor volume treated/control ratio (T/C)” value with Mus musculus [2] was 0.49 T/C and 0.356 T/C. For the same compound, the Average weight change in the assay with Mus musculus [6] is 0.6 g; in the assay on Mus musculus [7], -1.2 g; in the assay with Mus musculus [8] it was -1.8 g; with Mus musculus [9], 0.2 g; in the assay on Mus musculus [10], -2.7 g.

Consider `NC(=O)OCc1cc2c(c3c1CCC3)C(=O)c1ccccc1C2=O`, for which the IC50 in the assay with HL-60 amounted to 123 µM.

`CNC(=O)OCc1cc2c(c3c1CCC3)C(=O)c1ccccc1C2=O`: half-maximal inhibition in the assay with HL-60 (IC50) required 274 µM.

As for `CNC(=O)OCc1cc2c(c3c1C1NC1C3)C(=O)c1ccccc1C2=O` (configuration not stated), the IC50 worked out at 23.9 µM with 833K; 10.4 µM in the assay on DC3F; 3.6 µM in the assay with DC3F/AD-II; 6.03 µM in the assay on HL-60; 19.9 µM in the assay on SK-BR-3. Also, the Average tumor volume in the assay on Mus musculus [1] is 0.496 T/C; in the assay on Mus musculus [4], 0.303 T/C; in the assay on Mus musculus [5], 0.205 T/C; in the assay with Mus musculus [11] it was 0.529 T/C. In the assay on Mus musculus [2], the “Tumor volume treated/control ratio (T/C)” value is 1.011 T/C and 0.529 T/C. The Average weight change in the assay on Mus musculus [11] was 2 mg/kg; in the assay with Mus musculus [8], -0.4 g; with Mus musculus [9], 0.5 g; in the assay on Mus musculus [12], -0.2 mg/kg.

The record behind these values is ChEMBL document CHEMBL1129372, “Cyclopent[a]anthraquinones as DNA intercalating agents with covalent bond formation potential: synthesis and biological activity” (J Med Chem, 1996).
